Measured values from ChEMBL document CHEMBL1136652, “Conformationally-restricted analogues and partition coefficients of the 5-HT3 serotonin receptor ligands meta-chlorophenylbiguanide (mCPBG) and meta-chlorophenylguanidine (mCPG)” (Bioorg Med Chem Lett, 2003).

Key:
[1] = Partition coefficient in an aqueous 1-octanol buffer system by the shake-flask method; assay type: physicochemical; settings: 1-octanol/aqueous buffer
Procedure, shortened: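 LogP_app by shake-flask in aqueous buffer/1-octanol at pH 7.4 (ionic strength 0.10 M NaCl), 23±1.0 °C. Aqueous-phase compound concentration measured spectrophotometrically; values are means of duplicate determinations run in triplicate.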

[2] = molecular target: Serotonin 3 (5-HT3) receptor; test: Binding affinity for 5-HT3 receptor of NG108-15 cells using [3H]GR-65630; assay type: cell-based
Procedure, shortened: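 Competition binding against 1 nM [3H]GR65630 (84.2 Ci/mmol; KD 0.7 nM); nonspecific binding defined with […]. Incubation 30 min at room temperature, then filtration on presoaked glass fiber filters, ice-cold buffer wash, scintillation counting. Log concentration vs percent inhibition fitted by nonlinear least squares assuming 100% maximal inhibition; Ki from IC50 via Cheng-Prusoff.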

Row | Structure (SMILES) | logD [1] | Ki [2] [µM]
1 | NC(N)=Nc1cccc(Cl)c1 | -0.64 | –
2 | CC1N=C(N)N=C(N)N1c1cccc(Cl)c1 (stereo not given) | – | > 10
3 | Nc1nccc(Nc2cccc(Cl)c2)n1 | – | 1.46
4 | Nc1ncnc(Nc2ccccc2)n1 [AMANOZINE] | – | > 10
5 | N=C(N)NC(=N)Nc1ccccc1 [PHENYL BIGUANIDE] | -1.17 | –
6 | N=C(N)Nc1ccccc1 [PHENYLGUANIDINE] | -1.32 | –
7 | N=C(N)Nc1cc(Cl)c(Cl)c(Cl)c1 | 1.16 | –
8 | Nc1nc2ccc(Cl)cc2[nH]1 | – | 0.725
9 | NC1=Nc2cc(Cl)ccc2CN1 | – | 0.034
10 | N=C(N)NC(=N)Nc1cccc(Cl)c1 | -0.38 | –

Other lines, results leading:

Row | logD [1] | Ki [2] [µM] | Structure (SMILES)
11 | – | > 10 | Nc1nc(Nc2cccc(Cl)c2)n[nH]1
12 | – | > 10 | CC1(C)N=C(N)N=C(N)N1c1cccc(Cl)c1
13 | 1.47 | – | N=C(N)NC(=N)Nc1cc(Cl)c(Cl)c(Cl)c1
14 | – | > 10 | Nc1ncnc(Nc2ccc3ccccc3c2)n1
15 | – | > 10 | Nc1ncnc(Nc2cccc(Cl)c2)n1
